Series [1] is described as follows: Distribution co-efficient, log D of the compound at pH 7.4. Conditions: buffer. It counts as physicochemical.
Series [2] has as its system PC-12. In words: Induction of apoptosis in rat PC12 cells at 200 uM after 24 hrs by trypan blue exclusion assay. The class given is functional, cell-based. Put shortly: (§1)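 PC12 cells (rat pheochromocytoma) grown in DMEM with 5% horse serum, 10% FBS, penicillin/streptomycin and sodium pyruvate at 37 °C, 5% CO2. Treated 24 h at 10, 25, 50, 75, 100 and 200 µM in DMSO (0.1% final). Trypan blue in 0.9% NaCl added 1:4 for 30 min at 37 °C. Blue cells counted as dead, as % of total cells. Mean of 4 experiments ± S.D.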

The nature of series [3]: Metal chelating activity of the compound assessed as zinc affinity by UV spectroscopy. The class given is functional. Put shortly:
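Compound diluted from a 10 mM DMSO stock to 50 µM final in 50 mM Hepes, 100 mM NaNO3, pH 7.4. ZnSO4 added at 0–1 equiv and equilibrated 60 min. Absorbance spectra recorded from 260 to 500 nm; change followed at 360 and 400 nm.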

The subject of series [4] is PC-12. Briefly: Induction of apoptosis in rat PC12 cells at 200 uM after 24 hrs by trypan blue exclusion assay in presence of caspase-3 inhibitor C3-I. The class given is functional, cell-based. Put shortly: (§2)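 PC12 cells exposed 24 h to chelator (25, 100 or 200 µM), alone or together with ZnSO4, caspase-3 inhibitor, or DHR as ROS scavenger. Each additive was also tested alone. Stained with trypan blue. Dead cells expressed as % of total cells. Mean of 4 experiments ± S.D. One-way ANOVA with Holm-Sidak, compared against DMSO.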

In series [5] the test system is PC-12. In words: Induction of apoptosis in rat PC12 cells assessed as ROS induction by DHE oxidation-based fluorometric assay. It counts as functional, cell-based.
The test system of series [6] is PC-12. In words: Induction of apoptosis in rat PC12 cells after 24 hrs by trypan blue exclusion assay. The class given is functional, cell-based. Conditions: for EC50: PC-12, 24 h. In short, it runs like this:
as §1

The subject of series [7] is PC-12. In words: Induction of apoptosis in rat PC12 cells at 200 uM after 24 hrs by trypan blue exclusion assay in presence of ZnSO4. The class given is functional, cell-based. Put shortly:
as §2

Series [8] deals with PC-12. In words: Induction of apoptosis in rat PC12 cells assessed as procaspase-3 activation at 200 uM after 24 hrs by fluorometric assay. It counts as functional, cell-based. Put shortly: (§3)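 PC12 cells in 96-well plates were treated 4 h. Lysed in modified RIPA buffer (50 mM Tris-HCl pH 7.4, 1% Igepal, 0.25% deoxycholate, 150 mM NaCl, 1 mM EGTA) containing 20 µM (DEVD)2-rhodamine 110. Lysate incubated 24 h at 37 °C, fluorescence read at ex 485/em 535 nm. Wells with 1 µM Ac-DEVD-cmk served as negative control. DMSO control; staurosporine 0.5 and 1 µM as positive controls. Mean of 5 experiments ± S.D.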

Series [9] has as its system PC-12. In words: Induction of apoptosis in rat PC12 cells at 200 uM after 24 hrs by trypan blue exclusion assay in presence of DHR. The class given is functional, cell-based. In short, it runs like this: as §2
Series [10] has as its system PC-12. In words: Induction of apoptosis in rat PC12 cells assessed as ROS induction at 200 uM measured after 1 to 4 hrs by DHR oxidation-based fluorometric assay. It counts as functional, cell-based. In short, it runs like this: (§4)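 PC12 cells in 96-well plates were loaded with DHR (0.1 µM) for 30 min at 37 °C, washed, then treated 1 h or 4 h. Medium was replaced with PBS and fluorescence read for 30 min (ex 485/em 535 nm). The slope gave ROS production, relative to the untreated-control slope at 4 h. Untreated and DMSO controls. Mean of 3 experiments ± S.D.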

The subject of series [11] is PC-12. Briefly: Induction of apoptosis in rat PC12 cells assessed as procaspase-3 activation at 1 uM after 24 hrs by fluorometric assay. The class given is functional. Put shortly: (§5)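 Rat PC12 cells were seeded in 96-well plates at 28 × 10^4 for 24 h, then treated for 4 h, with DMSO-treated cells as control. Cells were lysed in modified RIPA buffer (50 mM Tris-HCl pH 7.4, 1% Igepal, 0.25% deoxycholate, 150 mM NaCl, 1 mM EGTA) containing 20 µM (DEVD)2-Rhodamine 110. Lysate was incubated 24 h at 37 °C and read at ex 485/em 535 nm as RFU/million cells.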

Series [12] relates to PC-12. In words: Induction of apoptosis in rat PC12 cells assessed as procaspase-3 activation at 0.5 uM after 24 hrs by fluorometric assay. The class given is functional. In short, it runs like this:
as §5

Series [13] concerns PC-12. Briefly: Induction of apoptosis in rat PC12 cells assessed as ROS induction at 100 uM measured after 1 to 4 hrs by DHR oxidation-based fluorometric assay. The class given is functional, cell-based. In short, it runs like this:
as §4

A short description of series [14]: Lipophilicity, log P of the compound. Conditions: octanol/water. It counts as physicochemical.
Series [15] deals with PC-12. In words: Induction of apoptosis in rat PC12 cells at 100 uM after 24 hrs by trypan blue exclusion assay in presence of DHR. The class given is functional, cell-based. In short, it runs like this: as §2
The test system of series [16] is PC-12. In words: Induction of apoptosis in rat PC12 cells assessed as procaspase-3 activation at 100 uM after 24 hrs by fluorometric assay. The class given is functional, cell-based. Put shortly:
as §3

For series [17], the system named is PC-12. In words: Induction of apoptosis in rat PC12 cells at 100 uM after 24 hrs by trypan blue exclusion assay in presence of caspase-3 inhibitor C3-I. It counts as functional, cell-based. In short, it runs like this:
as §2

For series [18], the system named is PC-12. Briefly: Induction of apoptosis in rat PC12 cells at 100 uM after 24 hrs by trypan blue exclusion assay in presence of ZnSO4. The class given is functional, cell-based. In short, it runs like this: as §2
For series [19], the system named is PC-12. In words: Induction of apoptosis in rat PC12 cells assessed as ROS induction at 25 uM measured after 1 to 4 hrs by DHR oxidation-based fluorometric assay. The class given is functional, cell-based. Put shortly:
as §4

The subject of series [20] is PC-12. Briefly: Induction of apoptosis in rat PC12 cells at 25 uM after 24 hrs by trypan blue exclusion assay in presence of ZnSO4. The class given is functional, cell-based. In short, it runs like this: as §2
The test system of series [21] is PC-12. Briefly: Induction of apoptosis in rat PC12 cells assessed as procaspase-3 activation at 25 uM after 24 hrs by fluorometric assay. The class given is functional, cell-based. Particulars: in the assay text read “after 4 hrs” for “after 24 hrs”. Put shortly: as §3
In series [22] the test system is PC-12. Briefly: Induction of apoptosis in rat PC12 cells at 25 uM after 24 hrs by trypan blue exclusion assay in presence of caspase-3 inhibitor C3-I. The class given is functional, cell-based. Put shortly: as §2

This is an account of results in ChEMBL document CHEMBL2413052, “Synthesis and initial in vitro biological evaluation of two new zinc-chelating compounds: comparison with TPEN and PAC-1” (Bioorg Med Chem, 2013).

Each structure is given as a SMILES string. Calls of active or inactive are those of the source. No cut-off for these calls is given here.

In the case of `O=C(CN1CCN(Cc2ccccc2)CC1)NNC(=O)CN(Cc1ccccn1)Cc1ccccn1`, in series [1], the logD (as a rule, the decadic logarithm of the distribution of all forms, ionised or not, between an organic phase and buffer at a given pH) was 1.4. Also, the EC50 (usually the concentration giving half of the maximal effect) with PC-12 [2] is “ND(Insoluble)”. For the same compound, the Kd (usually the equilibrium constant for the complex coming apart) in series [3] was determined as 1000 pM. Besides, the result in the series on PC-12 [4], with PC-12 [5], with PC-12 [9] and in the series with PC-12 [10] was inactive. The Activity entry in the series on PC-12 [6] was “Dose-dependent effect”. The outcome in the series on PC-12 [7] and in the series with PC-12 [8] was Active.
For `CN[C@@H]1C[C@H]2O[C@@](C)([C@@H]1OC)n1c3ccccc3c3c4c(c5c6ccccc6n2c5c31)C(=O)NC4` [STAUROSPORINE], the RFU amounted to 30000 in the series with PC-12 [11] and 6000 in the series with PC-12 [12].
`C=CCc1cccc(/C=N/NC(=O)CN2CCN(Cc3ccccc3)CC2)c1O` [PAC-1]: the result in the series with PC-12 [13] and in the series with PC-12 [16] was Active. For the same compound, the logP (in general, a log measure of how a compound divides between an organic and an aqueous phase) in series [14] amounted to 3.43. In addition, the Kd in series [3] is 42000 pM. Further, the outcome in the series with PC-12 [15], in the series with PC-12 [5], in the series with PC-12 [17] and in the series with PC-12 [18] was inactive. The Activity entry in the series on PC-12 [6] was “Dose-dependent effect”. In the series on PC-12 [6], the EC50 is 122000 nM.
Compound `Cc1ncc(CO)c(/C=N/NC(=O)CN2CCN(Cc3ccccc3)CC2)c1O` displayed a logD in [1] of 1.27. Besides, the concentration giving a half-maximal response (EC50) entry in the series with PC-12 [2] is recorded as “ND(Insoluble)”. In [3], the Kd turned out to be 0.2 pM. Further, the outcome with PC-12 [4], in the series with PC-12 [5], in the series on PC-12 [7] and with PC-12 [9] was inactive. Besides, the Activity entry in the series on PC-12 [6] was “Dose-dependent effect”. Further, the result in the series on PC-12 [8] and in the series on PC-12 [10] was Active.
With `c1ccc(CN(CCN(Cc2ccccn2)Cc2ccccn2)Cc2ccccn2)nc1`, the Kd in [3] was 0.00026 pM. Further, the outcome with PC-12 [19] and with PC-12 [21] was Active. The outcome in the series on PC-12 [5], with PC-12 [20] and in the series with PC-12 [22] was inactive. For the same compound, the Activity result with PC-12 [6] is “Dose-dependent effect”. This compound had an EC50 in the series with PC-12 [6] of 38000 nM.
